# Experimental data of several laboratories.
# Lines come from different studies, so protocols differ.
# Target: Cytochrome P450 2C9 (CYP2C9, Homo sapiens, UniProt P11712)
# Observed: enzyme activity
# Mode: inhibitor
Compound,assay,test system,setting,quantity,result
O=C(N[C@H](Cc1c[nH]c2ccccc12)C(=O)Nc1ccncc1)c1ccc(-c2cc(F)ccc2F)cc1F,,"human, liver microsomes",1 µM,inhibition,92%
CCc1cc(/C(C)=N/OCc2ccc(C3CCCCC3)c(C(F)(F)F)c2)ccc1CN1CC(C(=O)O)C1,,"human, liver microsomes","200 µM, 20 min",inhibition,43.2%
O=C(Nc1c2c(cc3c1CCC3)CCC2)NS(=O)(=O)/C=C/c1nccs1,,"human, liver microsomes","2 µM, pH 7.4",inhibition,21.4%
NC(=O)C1CCN(C(=O)Cc2ccc(N(CCCO)Cc3cnc4nc(N)nc(N)c4n3)cc2)CC1,luciferase,,10 µM,inhibition,-7.8%
O=C(NS(=O)(=O)c1ccc(Br)s1)c1ccc(Cl)cc1Cl,,"human, liver microsomes",,Ki,0.1 µM
CC(=O)c1cccc(OCc2cc(C(=O)N(C)[C@@H](C)c3ccccn3)no2)c1,,"human, liver microsomes",,IC50,6.3 µM
COC(=O)C1CCN(C(=O)c2cccc(NCc3cnc4nc(N)nc(N)c4n3)c2)CC1,luciferase,,10 µM,inhibition,-4.69%
CC1(CO)C(O[C@@H]2O[C@H](C(=O)O)[C@@H](O)[C@H](O)[C@H]2O)CC[C@@]2(C)C1CC[C@]1(C)C2CC=C2[C@H]3CC(C)(C)[C@H](O)[C@@H](O)[C@]3(CO)[C@H](O)C[C@]21C (stereo partly shown),mass spectrometry,"human, liver microsomes",,IC50,> 90 µg/mL
C=C[C@H]1C[N@@]2CC[C@H]1C[C@@H]2[C@@H](O)c1ccnc2ccc(OC)cc12,,"human, liver microsomes",10 µM,inhibition,15%
C=CC(=O)Nc1cc(Nc2nccc(Nc3cc(Cl)c(F)cc3C(C)(C)O)n2)c(OC)cc1N1CC[C@@H](N(C)C)C1,,"human, liver microsomes",10 µM,inhibition,< 20%
Cc1cccc(F)c1N1CCC(N2Cc3cn(CC(C)(F)F)nc3N(Cc3ccccc3C(F)(F)F)C2=O)CC1,,"human, liver microsomes",,IC50,> 10 µM
NC(=O)C1CCCN1C(=O)Cc1ccc(N(CCCO)Cc2cnc3nc(N)nc(N)c3n2)cc1 (stereo not shown),luciferase,,10 µM,inhibition,-3.91%
CC(=O)N1CCN(c2ccc(OCC3COC(Cn4ccnc4)(c4ccc(Cl)cc4Cl)O3)cc2)CC1 (stereo not shown),,"human, liver microsomes",1 µM,inhibition,24%
